Experimental data from ChEMBL document CHEMBL1136055, “3-Heteroaryl-2-pyridones: benzodiazepine site ligands with functional delectivity for alpha 2/alpha 3-subtypes of human GABA(A) receptor-ion channels” (J Med Chem, 2002).

Experiments:
[1] = biological target: T1, GABA-A receptor; alpha-3/beta-3/gamma-2 (Homo sapiens, UniProt P18507+P28472+P34903); assay: Binding affinity by displacement of [3H]Ro-151788 from recombinant human gamma-aminobutyric-acid A receptor alpha3,beta3,gamma2 stably expressed in L cells; type: cell-based
T1 sequence (P18507 whole entry): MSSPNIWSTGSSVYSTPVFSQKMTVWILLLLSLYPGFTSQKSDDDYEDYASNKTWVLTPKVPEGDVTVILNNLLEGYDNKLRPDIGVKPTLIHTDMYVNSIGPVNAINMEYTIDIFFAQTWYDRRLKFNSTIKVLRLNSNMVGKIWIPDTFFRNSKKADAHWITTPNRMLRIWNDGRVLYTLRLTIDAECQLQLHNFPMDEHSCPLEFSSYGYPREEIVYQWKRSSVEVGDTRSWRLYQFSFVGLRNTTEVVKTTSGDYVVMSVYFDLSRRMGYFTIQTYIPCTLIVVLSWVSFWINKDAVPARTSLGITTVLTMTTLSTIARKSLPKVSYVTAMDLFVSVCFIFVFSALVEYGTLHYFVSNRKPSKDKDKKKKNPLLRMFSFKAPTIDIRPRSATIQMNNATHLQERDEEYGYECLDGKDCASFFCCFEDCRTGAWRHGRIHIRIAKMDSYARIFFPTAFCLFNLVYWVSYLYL
T1 sequence (P28472 whole entry): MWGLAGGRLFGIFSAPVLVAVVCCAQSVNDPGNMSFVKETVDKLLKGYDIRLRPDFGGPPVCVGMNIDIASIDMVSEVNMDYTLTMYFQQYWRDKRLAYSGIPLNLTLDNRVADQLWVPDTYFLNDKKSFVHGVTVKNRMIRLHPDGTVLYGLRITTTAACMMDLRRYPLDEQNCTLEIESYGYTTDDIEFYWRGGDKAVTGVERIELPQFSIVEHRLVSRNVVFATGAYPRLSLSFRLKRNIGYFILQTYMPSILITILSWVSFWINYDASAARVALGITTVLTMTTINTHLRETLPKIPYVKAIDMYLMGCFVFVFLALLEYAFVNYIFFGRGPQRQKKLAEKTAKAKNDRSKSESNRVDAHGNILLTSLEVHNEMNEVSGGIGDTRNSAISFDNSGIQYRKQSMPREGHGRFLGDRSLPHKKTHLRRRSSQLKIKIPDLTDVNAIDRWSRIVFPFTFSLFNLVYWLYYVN
T1 sequence (P34903 whole entry): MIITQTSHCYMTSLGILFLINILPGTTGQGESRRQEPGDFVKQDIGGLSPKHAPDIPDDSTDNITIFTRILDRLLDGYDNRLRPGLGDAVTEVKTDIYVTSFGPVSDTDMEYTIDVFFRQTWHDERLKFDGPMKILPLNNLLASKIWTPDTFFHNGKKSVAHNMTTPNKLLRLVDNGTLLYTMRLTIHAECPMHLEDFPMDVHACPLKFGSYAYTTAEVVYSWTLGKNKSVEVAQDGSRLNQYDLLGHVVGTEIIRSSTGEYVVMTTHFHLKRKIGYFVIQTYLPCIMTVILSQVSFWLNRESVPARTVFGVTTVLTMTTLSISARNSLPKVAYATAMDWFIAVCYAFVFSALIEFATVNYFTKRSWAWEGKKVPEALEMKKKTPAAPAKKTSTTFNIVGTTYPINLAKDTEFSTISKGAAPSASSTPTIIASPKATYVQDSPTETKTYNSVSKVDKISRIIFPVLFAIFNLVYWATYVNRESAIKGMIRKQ
How it was run: (§1)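 Competition binding against [3H]Ro15-1788 on cloned human α1/α2/α3/α5 β3γ2S receptors stably expressed in L(tk-) cells. Six to eight test concentrations spaced in half-log steps. Ki given as mean (SEM), n = 3-5, reported to two significant figures.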

[2] = biological target: T2, GABA-A receptor; alpha-1/beta-3/gamma-2 (Homo sapiens, UniProt P14867+P18507+P28472); assay: Inhibition of [3H]Ro-151788 binding to human GABA A receptor (alpha-1-beta-3-gamma-2) stably expressed in L(tk-) cells.; type: cell-based
T2 sequence (P14867 whole entry): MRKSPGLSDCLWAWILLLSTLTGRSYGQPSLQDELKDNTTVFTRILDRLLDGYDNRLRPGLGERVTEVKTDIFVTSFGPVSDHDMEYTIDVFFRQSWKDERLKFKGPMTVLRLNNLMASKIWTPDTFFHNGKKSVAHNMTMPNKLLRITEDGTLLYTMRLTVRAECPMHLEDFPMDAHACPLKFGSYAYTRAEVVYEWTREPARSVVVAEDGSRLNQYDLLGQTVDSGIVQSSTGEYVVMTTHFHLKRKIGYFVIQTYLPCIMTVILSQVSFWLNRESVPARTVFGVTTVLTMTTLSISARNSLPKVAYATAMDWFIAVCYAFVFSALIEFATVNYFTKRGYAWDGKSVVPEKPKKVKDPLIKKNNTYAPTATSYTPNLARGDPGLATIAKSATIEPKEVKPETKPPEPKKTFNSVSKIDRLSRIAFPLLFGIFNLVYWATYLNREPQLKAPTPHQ
T2 sequence (P18507 whole entry): T1 sequence (P18507 whole entry)
T2 sequence (P28472 whole entry): T1 sequence (P28472 whole entry)

[3] = biological target: T3, GABA-A receptor; alpha-5/beta-3/gamma-2 (Homo sapiens, UniProt P18507+P28472+P31644); assay: Inhibition of [3H]Ro-151788 binding to human GABA A receptor (alpha-5-beta-3-gamma-2) stably expressed in L(tk-) cells.; type: cell-based; how it was run: as §1
T3 sequence (P18507 whole entry): T1 sequence (P18507 whole entry)
T3 sequence (P28472 whole entry): T1 sequence (P28472 whole entry)
T3 sequence (P31644 whole entry): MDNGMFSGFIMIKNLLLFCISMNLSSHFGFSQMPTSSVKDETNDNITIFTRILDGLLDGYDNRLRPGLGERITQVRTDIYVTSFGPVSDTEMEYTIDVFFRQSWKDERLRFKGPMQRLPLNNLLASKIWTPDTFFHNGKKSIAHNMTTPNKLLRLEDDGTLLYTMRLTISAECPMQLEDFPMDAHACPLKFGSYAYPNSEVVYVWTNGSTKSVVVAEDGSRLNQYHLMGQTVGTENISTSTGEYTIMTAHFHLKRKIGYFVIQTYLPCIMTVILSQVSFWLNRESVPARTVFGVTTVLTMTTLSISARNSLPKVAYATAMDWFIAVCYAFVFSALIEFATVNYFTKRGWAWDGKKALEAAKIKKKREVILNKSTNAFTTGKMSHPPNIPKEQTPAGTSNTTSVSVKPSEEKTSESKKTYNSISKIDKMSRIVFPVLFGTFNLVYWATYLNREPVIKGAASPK

[4] = biological target: T4, GABA-A receptor; alpha-2/beta-3/gamma-2 (Homo sapiens, UniProt P18507+P28472+P47869); assay: Displacement of [3H]Ro-151788 from human Gamma-aminobutyric acid A receptor alpha-2-beta-3-gamma-2 stably expressed in L(tk-) cells; type: cell-based; how it was run: as §1
T4 sequence (P18507 whole entry): T1 sequence (P18507 whole entry)
T4 sequence (P28472 whole entry): T1 sequence (P28472 whole entry)
T4 sequence (P47869 whole entry): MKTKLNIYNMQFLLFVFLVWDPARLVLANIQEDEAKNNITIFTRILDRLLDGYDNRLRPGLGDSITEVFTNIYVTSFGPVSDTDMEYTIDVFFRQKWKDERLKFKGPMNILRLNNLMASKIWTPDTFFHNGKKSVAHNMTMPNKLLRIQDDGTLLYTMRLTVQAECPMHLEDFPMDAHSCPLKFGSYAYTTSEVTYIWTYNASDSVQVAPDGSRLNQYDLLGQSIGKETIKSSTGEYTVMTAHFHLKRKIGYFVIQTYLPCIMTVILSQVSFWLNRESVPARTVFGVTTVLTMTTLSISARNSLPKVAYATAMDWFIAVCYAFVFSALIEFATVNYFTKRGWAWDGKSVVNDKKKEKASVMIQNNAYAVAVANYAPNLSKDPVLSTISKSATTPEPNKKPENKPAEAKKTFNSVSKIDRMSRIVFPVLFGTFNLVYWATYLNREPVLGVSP

[5] = biological target: GABA-A receptor; alpha-3/beta-3/gamma-2 (Homo sapiens) (UniProt P18507+P28472+P34903); assay: Modulatory effect on coapplication with GABA at human Gamma-aminobutyric acid A receptor alpha-3-beta-3-gamma-2 in Xenopus oocytes.; type: cell-based; conditions: Oocyte
How it was run: (§2)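 Two-electrode voltage clamp of Xenopus oocytes transiently expressing human α1, α2 or α3 β3γ2S receptors. Test compound is co-applied with GABA at its EC20 (GABA range 4-30 µM). Result is the % change in GABA current, mean (SEM), n = 3-7, at the stated test compound concentration (µM).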

[6] = biological target: GABA-A receptor; alpha-1/beta-3/gamma-2 (Homo sapiens) (UniProt P14867+P18507+P28472); assay: Modulatory effect on coapplication with GABA at human Gamma-aminobutyric acid A receptor alpha-1-beta-3-gamma-2 in Xenopus oocyte.; how it was run: as §2
[7] = biological target: GABA-A receptor; alpha-2/beta-3/gamma-2 (Homo sapiens) (UniProt P18507+P28472+P47869); assay: Modulatory effect on coapplication with GABA at human Gamma-aminobutyric acid A receptor alpha-2-beta-3-gamma-2 expressed inXenopus oocytes; type: cell-based; conditions: Oocyte; how it was run: as §2
[8] = biological target: T2, GABA-A receptor; alpha-1/beta-3/gamma-2; assay: Displacement of [3H]Ro-151788 from human GABA-A receptor alpha-1-beta-3-gamma-2 subunits expressed in L(tk-) cells; type: cell-based; how it was run: as §1
[9] = biological target: T3, GABA-A receptor; alpha-5/beta-3/gamma-2; assay: Displacement of [3H]Ro-151788 from human GABA-A receptor alpha-5-beta-3-gamma-2 subunits expressed in L(tk-) cells; type: cell-based; how it was run: as §1
[10] = biological target: T4, GABA-A receptor; alpha-2/beta-3/gamma-2; assay: Displacement of [3H]Ro-151788 from human GABA-A receptor alpha-2-beta-3-gamma-2 subunits expressed in L(tk-) cells; type: cell-based; how it was run: as §1

Row | Ki [1] | Ki [2] | Ki [3] | Ki [4] | percent modulation of GABA EC20 response [5] | percent modulation of GABA EC20 response [6] | percent modulation of GABA EC20 response [7] | Ki [8] | Ki [9] | Ki [10] | SMILES
1 | 320 nM | 260 nM |  | 1100 nM | 81% | 111% |  |  | 1300 nM |  | COc1ccc(-c2cc(-c3noc(C)n3)c(=O)n(C)c2-c2ccncc2)cc1
2 | 250 nM | 330 nM | > 1000 nM | 380 nM |  |  |  |  |  |  | COc1ccc(-c2cc(-c3ncc(C)s3)c(=O)n(C)c2-c2ccncc2)cc1
3 | 6.2 nM | 45 nM |  | 37 nM | 32% | 56% | 67% |  | > 1000 nM |  | COc1ccc(-c2cc(-c3nccs3)c(=O)n(C)c2-c2ccncc2)cc1
4 | 60 nM | 310 nM |  | 240 nM | 150% | 120% | 142% |  |  |  | COc1ccc(-c2cc(-c3noc(C4CC4)n3)c(=O)n(C)c2-c2ccncc2)cc1
5 | 3.8 nM | 12.8 nM | > 667 nM | 5 nM | 77% | 78% |  |  |  |  | COc1ccc(-c2cc(-c3nc(C)cs3)c(=O)n(C)c2-c2cccnc2)cc1
6 | 25 nM | 90 nM | > 667 nM | 42 nM | 138% | 117% | 97% |  |  |  | COc1ccc(-c2cc(-c3nc(C)ns3)c(=O)n(C)c2-c2ccncc2)cc1
7 | 23 nM | 41 nM |  |  |  |  |  |  | 340 nM | 38 nM | COc1ccc(-c2cc(-c3cc(C)cs3)c(=O)n(C)c2-c2ccncc2)cc1
8 | 12 nM | 31 nM | > 1000 nM | 24 nM | 35% | 29% |  |  |  |  | COc1ccc(-c2cc(-c3nc(C4CC4)cs3)c(=O)n(C)c2-c2ccncc2)cc1
9 | 12 nM | 39 nM | 450 nM | 51 nM | 18% |  |  |  |  |  | COc1ccc(-c2cc(-c3ccsc3)c(=O)n(C)c2-c2ccncc2)cc1

The next lines start with the compound.

Row | SMILES | Ki [1] | Ki [2] | Ki [3] | Ki [4] | percent modulation of GABA EC20 response [5] | percent modulation of GABA EC20 response [6] | percent modulation of GABA EC20 response [7] | Ki [8] | Ki [9] | Ki [10]
10 | COC(=O)c1cc(-c2ccccc2)c(-c2ccc(N(C)C)cc2)n(C)c1=O | 270 nM | 630 nM | > 667 nM | 470 nM |  |  |  |  |  | 
11 | COC(=O)c1cc(-c2ccc(OC)cc2)c(-c2ccncc2)n(C)c1=O | 79 nM | 1020 nM | 390 nM | 320 nM | -25% | 3% | 8% |  |  | 
12 | COC(=O)c1cc(-c2ccc(OC)cc2)c(-c2cccnc2)n(C)c1=O | 73 nM |  | > 667 nM | 76 nM |  |  |  | 680 nM |  | 
13 | COc1ccc(-c2cc(C#N)c(OC)nc2-c2ccc(N(C)C)cc2)cc1 | > 30000 nM | > 30000 nM | > 667 nM | > 30000 nM |  |  |  |  |  | 
14 | Cc1csc(-c2cc(-c3ccncc3)c(-c3ccncc3)n(C)c2=O)n1 | 6.7 nM |  |  |  | -4% | -23% |  | 24 nM | 270 nM | 20 nM
15 | Cc1csc(-c2cc(-c3ccc(F)cc3)c(-c3ccncc3)n(C)c2=O)n1 | 3.5 nM | 13 nM | 380 nM | 8 nM | 41% | 57% |  |  |  | 
16 | COc1ccc(-c2cc(-c3ccccc3)c(=O)n(C)c2-c2ccncc2)cc1 | 24 nM | 83 nM | > 1000 nM | 130 nM | 63% | 45% |  |  |  | 
17 | COC(=O)c1cc(-c2ccccc2)c(-c2ccccc2)n(C)c1=O | 270 nM | 520 nM |  |  |  |  |  |  |  | 
18 | COC(=O)c1cc(-c2ccc(OC)cc2)c(-c2ccccc2)n(C)c1=O | 210 nM |  | 393 nM | 340 nM |  |  |  | 625 nM |  | 
19 | COC(=O)c1cc(-c2ccc(OC)cc2)c(-c2ccccn2)n(C)c1=O | 510 nM | > 3000 nM | > 667 nM | > 667 nM |  |  |  |  |  | 
